Assay results taken from ChEMBL document CHEMBL4411320, “Synthesis and anti-HCV activity of β-d-2'-deoxy-2'-α-chloro-2'-β-fluoro and β-d-2'-deoxy-2'-α-bromo-2'-β-fluoro nucleosides and their phosphoramidate prodrugs” (Bioorg Med Chem, 2019).

Key:
Hepatitis C virus = assay: Antiviral activity against HCV genotype 1b subgenomic replicon infected in human HuH7 clone B cells assessed as inhibition of viral RNA replication after 5 days by RT-PCR method; assay type: functional, organism-based, Hepacivirus hominis; settings: subtype 1b, Huh-7, 120 h
Procedure, shortened: (§1)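 Huh-7 cells carrying a genotype 1b subgenomic HCV replicon were exposed to compounds at concentrations […]. Total RNA was then extracted and amplified to quantify both replicon HCV RNA (antiviral read-out) and cellular ribosomal RNA (cytotoxicity read-out), in the same cultures at the same time.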

Vero = assay: (§2) Cytotoxicity against African green monkey Vero cells after 3 days by hemocytometric method; assay type: cell-based; settings: chlorocebus sabaeus, vero, 72 h
PBMC = assay: (§3) Cytotoxicity against human PBMC after 6 days by trypan blue exclusion method; assay type: cell-based; settings: pbmc, 144 h
Huh-7 = assay: (§4) Cytotoxicity against human HuH7 cells assessed as reduction in rRNA levels after 5 days by RT-PCR analysis; assay type: cell-based; settings: huh-7, 120 h; procedure, shortened: as §1
CCRF-CEM = assay: (§5) Cytotoxicity against human CEM cells after 6 days by trypan blue exclusion method; assay type: cell-based; settings: ccrf-cem, 144 h
[1] = as §2; assay type: cell-based; settings: chlorocebus sabaeus, Vero cells
[2] = as §3; assay type: cell-based; settings: PBMC
[3] = as §4; assay type: cell-based, Huh-7; settings: HuH7 cells; procedure, shortened: as §1
[4] = as §5; assay type: cell-based, CCRF-CEM; settings: CEM cells

Nc1ccn([C@@H]2O[C@H](CO)[C@@H](O)[C@@]2(F)Cl)c(=O)n1
EC50 (Hepatitis C virus): > 10 µM | CC50 (Vero): 63 µM | CC50 (PBMC): 9.3 µM | CC50 (Huh-7): 12 µM | CC50 (CCRF-CEM): 11 µM

O=c1ccn([C@@H]2O[C@H](CO)[C@@H](O)[C@@]2(F)Cl)c(=O)[nH]1
EC50 (Hepatitis C virus): > 10 µM | EC90 (Hepatitis C virus): > 10 µM | CC50 (Vero): > 100 µM | CC50 (PBMC): > 100 µM | CC50 (Huh-7): > 100 µM | CC50 (CCRF-CEM): > 100 µM

Nc1ncnc2c1ncn2[C@@H]1O[C@H](CO)[C@@H](O)[C@@]1(F)Cl
EC50 (Hepatitis C virus): > 10 µM | CC50 (Vero): > 100 µM | CC50 (PBMC): > 100 µM | CC50 (Huh-7): > 100 µM | CC50 (CCRF-CEM): > 100 µM

Nc1nc2c(ncn2[C@@H]2O[C@H](CO)[C@@H](O)[C@@]2(F)Cl)c(=O)[nH]1
EC50 (Hepatitis C virus): > 10 µM | EC90 (Hepatitis C virus): > 10 µM | CC50 (Vero): > 100 µM | CC50 (PBMC): > 100 µM | CC50 (Huh-7): > 100 µM | CC50 (CCRF-CEM): > 100 µM

CC(C)OC(=O)[C@H](C)N[P@](=O)(OC[C@H]1O[C@@H](n2cnc3c(=O)[nH]c(N)nc32)[C@](F)(Br)[C@@H]1O)Oc1ccccc1
EC50 (Hepatitis C virus): > 10 µM | EC90 (Hepatitis C virus): > 10 µM | CC50 (Vero): > 100 µM | CC50 (PBMC): > 100 µM | CC50 (Huh-7): > 100 µM | CC50 (CCRF-CEM): > 100 µM

O=c1ccn([C@@H]2O[C@H](CO)[C@@H](O)[C@@]2(F)Br)c(=O)[nH]1
EC50 (Hepatitis C virus): > 10 µM | EC90 (Hepatitis C virus): > 10 µM | CC50 (Vero): > 100 µM | CC50 (PBMC): > 100 µM | CC50 (Huh-7): > 100 µM | CC50 (CCRF-CEM): > 100 µM

Nc1nc2c(ncn2[C@@H]2O[C@H](CO)[C@@H](O)[C@@]2(F)Br)c(=O)[nH]1
EC50 (Hepatitis C virus): > 10 µM | CC50 (Vero): > 100 µM | CC50 (PBMC): > 100 µM | CC50 (Huh-7): > 100 µM | CC50 (CCRF-CEM): > 100 µM

Nc1ccn([C@@H]2O[C@H](CO)[C@@H](O)[C@@]2(F)Br)c(=O)n1
EC50 (Hepatitis C virus): 5.1 µM | EC90 (Hepatitis C virus): > 10 µM | CC50 (Vero): 2.9 µM | CC50 (PBMC): > 100 µM | CC50 (Huh-7): 2.9 µM | CC50 (CCRF-CEM): 3.2 µM

Nc1ncnc2c1ncn2[C@@H]1O[C@H](CO)[C@@H](O)[C@@]1(F)Br
EC50 (Hepatitis C virus): > 10 µM | CC50 (Vero): > 100 µM | CC50 (PBMC): > 100 µM | CC50 (Huh-7): > 100 µM | CC50 (CCRF-CEM): > 100 µM

CC(C)OC(=O)[C@H](C)NP(=O)(OC[C@H]1O[C@@H](n2cnc3c(N)ncnc32)[C@](F)(Br)[C@@H]1O)Oc1ccccc1 (mixture of isomers)
EC50 (Hepatitis C virus): > 10 µM | CC50 (Vero): 71 µM | CC50 (PBMC): 19 µM | CC50 (Huh-7): 6.9 µM | CC50 (CCRF-CEM): 29 µM

CC(C)OC(=O)[C@H](C)NP(=O)(OC[C@H]1O[C@@H](n2ccc(=O)[nH]c2=O)[C@](F)(Cl)[C@@H]1O)Oc1ccccc1 (mixture of isomers)
EC50 (Hepatitis C virus): 0.9 µM | EC90 (Hepatitis C virus): 3.7 µM | CC50 (Vero): > 100 µM | CC50 (PBMC): > 100 µM | CC50 (Huh-7): 1.3 µM | CC50 (CCRF-CEM): 90 µM

CC(C)OC(=O)[C@H](C)NP(=O)(OC[C@H]1O[C@@H](n2cnc3c(N)ncnc32)[C@](F)(Cl)[C@@H]1O)Oc1ccccc1 (mixture of isomers)
EC50 (Hepatitis C virus): 2.7 µM | EC90 (Hepatitis C virus): ≥ 10 µM | CC50 (Vero): > 100 µM | CC50 (PBMC): 26 µM | CC50 (Huh-7): 1.6 µM | CC50 (CCRF-CEM): 15 µM

CC(C)OC(=O)[C@H](C)NP(=O)(OC[C@H]1O[C@@H](n2ccc(=O)[nH]c2=O)[C@](F)(Br)[C@@H]1O)Oc1ccccc1 (mixture of isomers)
EC50 (Hepatitis C virus): 0.4 µM | EC90 (Hepatitis C virus): 2 µM | CC50 at 72 h [1]: > 100 µM | CC50 (Huh-7): 8 µM

CC(C)OC(=O)[C@H](C)NP(=O)(OC[C@H]1O[C@@H](n2ccc(N)nc2=O)[C@](F)(Br)[C@@H]1O)Oc1ccccc1 (mixture of isomers)
EC50 (Hepatitis C virus): 2.4 µM | EC90 (Hepatitis C virus): ≥ 10 µM | CC50 (Vero): > 100 µM | CC50 (PBMC): > 100 µM | CC50 (Huh-7): 6.8 µM | CC50 (CCRF-CEM): > 100 µM

CC(C)OC(=O)[C@H](C)NP(=O)(OC[C@H]1O[C@@H](n2ccc(N)nc2=O)[C@](F)(Cl)[C@@H]1O)Oc1ccccc1 (mixture of isomers)
EC50 (Hepatitis C virus): 0.7 µM | EC90 (Hepatitis C virus): 3.4 µM | CC50 (Vero): > 100 µM | CC50 (PBMC): > 100 µM | CC50 (Huh-7): 23 µM | CC50 (CCRF-CEM): > 100 µM

CC(C)OC(=O)[C@H](C)NP(=O)(OC[C@H]1O[C@@H](n2cnc3c(=O)[nH]c(N)nc32)[C@](F)(Cl)[C@@H]1O)Oc1ccccc1 (mixture of isomers)
EC50 (Hepatitis C virus): > 10 µM | CC50 (Vero): > 100 µM | CC50 (PBMC): > 100 µM | CC50 (Huh-7): > 100 µM | CC50 (CCRF-CEM): 84 µM

CC(C)OC(=O)[C@H](C)N[P@](=O)(OC[C@H]1O[C@@H](n2ccc(=O)[nH]c2=O)[C@](C)(F)[C@@H]1O)Oc1ccccc1 [SOFOSBUVIR]
EC50 (Hepatitis C virus): 0.05 µM | EC90 (Hepatitis C virus): 0.37 µM | CC50 at 72 h [1]: > 100 µM | CC50 at 144 h [2]: > 100 µM | CC50 at 120 h [3]: > 100 µM | CC50 at 144 h [4]: > 100 µM
